Experimental data taken from ChEMBL document CHEMBL1157674, “Nanomolar affinity, iminosugar-based chemical probes for specific labeling of lysosomal glucocerebrosidase” (Bioorg Med Chem, 2010).
Activity calls are given as the source filed them. No cut-off for these calls is given here.

Experiments:
[1] = Displacement of PNPG from almond beta-glucosidase by UV spectroscopy; parameters: species or system Prunus dulcis
How it was run: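 Almond β-glucosidase with p-nitrophenyl β-D-glucopyranoside (0.2–5 mM) in 0.1 M acetate buffer pH 5.0, 150 µL wells. After 15 min at 37 °C, p-nitrophenol read at 405 nm. Ki derived by varying both inhibitor and substrate concentrations.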

[2] = target: T1, Lysosomal acid glucosylceramidase (Homo sapiens) (UniProt P04062); assay: Binding affinity to human GBA at 0.1 uM by fluorescence assay
T1 sequence (whole entry): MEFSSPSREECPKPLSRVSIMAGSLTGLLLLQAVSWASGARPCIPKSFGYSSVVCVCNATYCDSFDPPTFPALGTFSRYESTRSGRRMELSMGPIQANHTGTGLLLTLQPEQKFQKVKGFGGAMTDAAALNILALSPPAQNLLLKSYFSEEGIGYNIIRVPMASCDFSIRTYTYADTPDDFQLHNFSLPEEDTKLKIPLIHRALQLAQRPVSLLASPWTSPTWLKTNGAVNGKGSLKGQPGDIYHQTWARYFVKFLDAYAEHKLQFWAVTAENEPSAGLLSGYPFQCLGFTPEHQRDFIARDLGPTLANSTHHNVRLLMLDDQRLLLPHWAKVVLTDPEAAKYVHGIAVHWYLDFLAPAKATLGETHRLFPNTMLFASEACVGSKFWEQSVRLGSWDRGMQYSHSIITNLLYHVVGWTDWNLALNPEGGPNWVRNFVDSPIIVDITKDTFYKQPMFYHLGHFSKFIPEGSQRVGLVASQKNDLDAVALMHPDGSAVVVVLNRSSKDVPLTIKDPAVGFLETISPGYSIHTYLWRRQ
How it was run: (§1)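 Ceredase (human placental GBA) photolabeled in 50 µL with probe at 10, 5, 3, 1, 0.5 or 0.1 µM in 50 mM HEPES pH 6.1. UV 366 nm, 30 min, 4 °C. Then CuSO4/TCEP click with fluorescein-N3 for 16 h at 4 °C, denaturation at 95 °C, SDS–PAGE and fluorescence scanning.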

[3] = target: T1, Lysosomal acid glucosylceramidase (Homo sapiens); assay: Displacement of deoxynojirimycin from human GBA at 5 uM by fluorescence assay
How it was run: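 Competition labeling: Ceredase with probe plus 0, 0.5, 5 or 25 µL of 1 mM deoxynojirimycin stock in 50 µL, 50 mM HEPES pH 6.1. UV irradiation at 366 nm for 30 min at 4 °C, then fluorescein-N3 click and SDS–PAGE fluorescence read-out.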

[4] = target: T2, Lysosomal acid glucosylceramidase (Homo sapiens, UniProt P04062); assay: Displacement of 4-methylumbelliferyl from human GBA by fluorimetry
T2 sequence (P04062 whole entry): T1 sequence (whole entry)

[5] = target: T1, Lysosomal acid glucosylceramidase (Homo sapiens); assay: Binding affinity to human GBA at 10 uM by fluorescence assay; how it was run: as §1
[6] = target: T3, Beta-glucosidase (Homo sapiens, UniProt Q9HCG7); assay: Displacement of 4-methylumbelliferyl from non-lysosomal GBA2 by fluorimetry
T3 sequence (Q9HCG7 whole entry): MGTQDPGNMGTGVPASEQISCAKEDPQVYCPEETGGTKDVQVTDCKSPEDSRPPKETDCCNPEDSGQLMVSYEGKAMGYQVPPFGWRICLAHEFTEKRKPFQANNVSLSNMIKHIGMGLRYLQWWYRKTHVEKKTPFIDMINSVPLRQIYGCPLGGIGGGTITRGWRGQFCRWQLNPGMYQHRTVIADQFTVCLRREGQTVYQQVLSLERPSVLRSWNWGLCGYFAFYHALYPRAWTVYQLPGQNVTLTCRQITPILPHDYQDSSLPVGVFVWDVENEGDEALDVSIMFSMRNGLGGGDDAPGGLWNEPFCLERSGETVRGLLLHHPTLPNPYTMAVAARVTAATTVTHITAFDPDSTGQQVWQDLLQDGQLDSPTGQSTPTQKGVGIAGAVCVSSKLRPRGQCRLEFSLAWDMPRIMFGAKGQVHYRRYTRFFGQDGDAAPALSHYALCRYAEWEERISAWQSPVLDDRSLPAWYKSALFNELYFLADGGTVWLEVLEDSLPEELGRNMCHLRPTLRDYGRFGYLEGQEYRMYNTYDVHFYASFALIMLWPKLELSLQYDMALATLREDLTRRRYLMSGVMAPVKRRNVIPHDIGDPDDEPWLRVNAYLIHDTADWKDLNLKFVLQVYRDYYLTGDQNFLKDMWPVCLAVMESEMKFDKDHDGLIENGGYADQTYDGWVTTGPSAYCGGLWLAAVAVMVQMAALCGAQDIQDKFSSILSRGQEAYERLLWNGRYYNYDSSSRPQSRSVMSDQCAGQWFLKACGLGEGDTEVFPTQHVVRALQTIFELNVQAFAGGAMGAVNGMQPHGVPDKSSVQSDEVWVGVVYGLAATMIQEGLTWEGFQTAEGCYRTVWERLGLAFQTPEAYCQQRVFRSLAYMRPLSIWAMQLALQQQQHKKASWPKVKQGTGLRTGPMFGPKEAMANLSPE

[7] = target: T1, Lysosomal acid glucosylceramidase (Homo sapiens); assay: Binding affinity to GBA in human HeLa cell extract at 3 uM by fluorescence assay; type: cell-free
How it was run: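 300 ng Ceredase with increasing HeLa cell lysate (0.5 mg/mL stock; 0–40 µL) in 50 mM HEPES pH 6.1 with probe. UV 366 nm, 30 min, 4 °C. Then fluorescein-N3 click, SDS–PAGE, fluorescence scan and silver stain. Lysate prepared from 2.5×10^5 PBS-washed cells by detergent extraction; protein measured by BCA.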

[8] = Inhibition of Agrobacterium sp. beta-glucosidase
[9] = tested on: Prunus dulcis; assay: Binding affinity to almond beta-glucosidase expressed in Escherichia coli BL21 (DE3) at 100 uM by fluorescence assay
How it was run: (§2)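 E. coli BL21(DE3) lysate (1 mg/mL protein by BCA) spiked with varying amounts of almond β-glucosidase. Probe added as 4 or 10 µL of a 1 mM stock in 100 µL, in HEPES/NaCl pH 7.4. Photolabeling at 366 nm, 30 min, 4 °C, then fluorescein-N3 click. SDS–PAGE with fluorescence scan and silver stain.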

[10] = tested on: Prunus dulcis; assay: Binding affinity to almond beta-glucosidase expressed in Escherichia coli BL21 (DE3) at 40 uM by fluorescence assay; how it was run: as §2
[11] = tested on: Prunus dulcis; assay: Binding affinity to almond beta-glucosidase at 40 uM after 30 mins by fluorescence assay
How it was run: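 Almond β-glucosidase from a 1 mg/mL stock, with probe added from a 1 mM stock in 5% DMSO/water, in 50 mM HEPES, 150 mM NaCl, pH 7.4. UV irradiation at 366 nm for 30 min at 4 °C; a non-irradiated control was kept dark. Then CuSO4/TCEP click with fluorescein-N3 for 1 h at rt. SDS–PAGE, fluorescence scan, then silver stain.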

[12] = target: T1, Lysosomal acid glucosylceramidase (Homo sapiens); assay: Binding affinity to human GBA at 0.1 to 10 uM by fluorescence assay; how it was run: as §1

| Ki [1] [µM] | Activity [2] | Activity [3] | IC50 [4] [nM] | Activity [5] | IC50 [6] [nM] | Activity [9] | Compound | other results |
| --- | --- | --- | --- | --- | --- | --- | --- | --- |
| 1.3 | inactive | Active | 350 | Active | 20 |  | C#CCOc1ccc(C(=O)c2ccc(C(=O)NCCCN3C[C@H](O)[C@@H](O)[C@H](O)[C@H]3CO)cc2)cc1 | Activity [7]: Active |
|  |  |  |  |  |  | Active | C#CCOc1ccc(C(=O)c2ccc(O)cc2)cc1 |  |
| 588 | inactive | Active |  | Active |  | Active | C#CCOc1ccc(C(=O)c2ccc(O[C@@H]3O[C@H](CO)[C@@H](O)[C@H](O)[C@H]3O)cc2)cc1 | Activity [10]: Active; Activity [11]: Active |

The next lines start with the compound.

| Compound | Ki [1] [µM] | Activity [2] | Activity [3] | IC50 [4] [nM] | Activity [5] | IC50 [6] [nM] | Activity [9] | other results |
| --- | --- | --- | --- | --- | --- | --- | --- | --- |
| CN(C)c1cccc2c(S(=O)(=O)NC[C@H]3N[C@H](CO)[C@@H](O)[C@@H]3O)cccc12 |  |  |  |  |  |  |  | Ki [8]: 2 nM |
| OC[C@H]1NC[C@H](O)[C@@H](O)[C@@H]1O [DUVOGLUSTAT] | 167 |  |  |  |  |  |  |  |
| C#CCOc1ccc(C(=O)CCC(=O)NCCCN2C[C@H](O)[C@@H](O)[C@H](O)[C@H]2CO)cc1 | 6.4 |  | Active | 1650 |  | 75 |  | Activity [12]: inactive |
